Reference: ChEMBL document CHEMBL1152279 (J Med Chem, 2008)

Key:
Histamine H2 receptor [1] = target: T1, Histamine H2 receptor (Cavia porcellus, UniProt P47747); test: Agonist activity at histamine H2 receptor in guinea pig spontaneously beating right atrium assessed as positive chronotropic activity; type: functional, tissue-based, Cardiac atrium
[2] = target: Histamine H2 receptor (Cavia porcellus) (UniProt P47747); test: Agonist activity at histamine H2 receptor in guinea pig spontaneously beating right atrium assessed as positive chronotropic activity relative to histamine; type: functional, tissue-based; conditions: Cardiac atrium
Histamine H2 receptor (Cavia porcellus), sequence (P47747 whole entry, the tested form may be a part): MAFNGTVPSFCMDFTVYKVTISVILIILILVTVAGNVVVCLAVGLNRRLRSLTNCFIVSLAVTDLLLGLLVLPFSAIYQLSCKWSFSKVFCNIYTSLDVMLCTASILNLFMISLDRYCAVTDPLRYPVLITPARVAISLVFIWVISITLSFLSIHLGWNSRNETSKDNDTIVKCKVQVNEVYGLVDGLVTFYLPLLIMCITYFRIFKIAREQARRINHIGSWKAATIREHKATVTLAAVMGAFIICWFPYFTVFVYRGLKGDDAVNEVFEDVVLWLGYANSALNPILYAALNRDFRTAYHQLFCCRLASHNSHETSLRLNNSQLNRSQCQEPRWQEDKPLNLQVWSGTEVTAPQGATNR

Histamine H1 receptor = Histamine H1 receptor (Cavia porcellus, UniProt P31389); test: Antagonist activity at histamine H1 receptor in guinea pig ileum assessed as inhibition of histamine-induced […]; type: functional, tissue-based; conditions: for Kb: read-out: pA2 (converted)
Histamine H1 receptor, sequence (P31389 whole entry): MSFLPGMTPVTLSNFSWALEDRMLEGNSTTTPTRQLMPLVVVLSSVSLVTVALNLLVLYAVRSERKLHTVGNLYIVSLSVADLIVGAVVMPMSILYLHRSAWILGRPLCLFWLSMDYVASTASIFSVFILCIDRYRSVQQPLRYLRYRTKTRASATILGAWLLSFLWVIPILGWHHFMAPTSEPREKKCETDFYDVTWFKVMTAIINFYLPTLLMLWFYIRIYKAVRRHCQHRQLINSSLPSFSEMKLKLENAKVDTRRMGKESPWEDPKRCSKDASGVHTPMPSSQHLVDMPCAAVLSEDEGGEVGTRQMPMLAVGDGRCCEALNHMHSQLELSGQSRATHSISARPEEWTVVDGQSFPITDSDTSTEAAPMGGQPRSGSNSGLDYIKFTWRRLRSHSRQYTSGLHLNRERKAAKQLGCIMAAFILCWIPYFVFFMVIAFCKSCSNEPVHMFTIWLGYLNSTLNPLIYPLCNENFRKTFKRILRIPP

[3] = target: Histamine H1 receptor (Homo sapiens) (UniProt P35367); test: Antagonist activity at histamine H1 receptor in human U373 MG cells assessed as inhibition of histamine-induced intracellular calcium level preincubated for 15 mins prior to histamine challenge; type: functional, cell-based; conditions: U-373MG ATCC
Histamine H1 receptor (Homo sapiens), sequence (P35367 whole entry, the tested form may be a part): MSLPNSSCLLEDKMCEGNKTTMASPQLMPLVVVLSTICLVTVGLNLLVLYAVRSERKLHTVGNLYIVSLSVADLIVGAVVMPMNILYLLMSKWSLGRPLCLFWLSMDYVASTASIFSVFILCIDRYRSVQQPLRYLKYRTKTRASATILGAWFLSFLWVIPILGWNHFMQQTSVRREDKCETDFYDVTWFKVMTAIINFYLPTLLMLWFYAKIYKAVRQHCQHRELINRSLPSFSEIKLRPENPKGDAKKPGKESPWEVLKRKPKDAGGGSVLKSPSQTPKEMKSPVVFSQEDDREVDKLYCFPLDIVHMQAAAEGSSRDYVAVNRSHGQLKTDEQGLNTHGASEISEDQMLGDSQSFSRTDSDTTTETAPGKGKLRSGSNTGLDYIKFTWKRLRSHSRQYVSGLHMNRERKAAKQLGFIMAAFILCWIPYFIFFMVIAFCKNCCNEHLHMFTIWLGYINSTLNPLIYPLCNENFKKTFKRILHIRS
Method in brief: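 U373-MG human cells expressing H1R, calcium assay. […] KB was derived from IC50 by the Cheng-Prusoff equation. Values are the mean of two experiments.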

[4] = target: Histamine H2 receptor (Cavia porcellus) (UniProt P47747); test: Activity at guinea pig recombinant histamine H2 receptor-Gsalpha fusion protein expressed in Sf9 cells by steady-state GTPase activity assay relative to histamine
Method in brief: (§1)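 Membranes from Sf9 insect cells expressing the receptor construct named in each line: hH1R with RGS4, hH2R-GsR or gpH2R-GsR fusion, hH3R with GRi, Gβ1γ2 and RGS4, or hH4R-RGS19 fusion with GRi2 and Gβ1γ2. […] Values are mean ± SEM.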

Histamine H3 receptor [5] = target: T2, Histamine H3 receptor (Homo sapiens, UniProt Q9Y5N1); test: Activity at human recombinant histamine H3 receptor expressed in Sf9 cells coexpressing Galphai2, G-beta-1-gamma-2 and RGS4 by steady-state GTPase activity assay relative to histamine; method in brief: as §1
T2 sequence (Q9Y5N1 whole entry): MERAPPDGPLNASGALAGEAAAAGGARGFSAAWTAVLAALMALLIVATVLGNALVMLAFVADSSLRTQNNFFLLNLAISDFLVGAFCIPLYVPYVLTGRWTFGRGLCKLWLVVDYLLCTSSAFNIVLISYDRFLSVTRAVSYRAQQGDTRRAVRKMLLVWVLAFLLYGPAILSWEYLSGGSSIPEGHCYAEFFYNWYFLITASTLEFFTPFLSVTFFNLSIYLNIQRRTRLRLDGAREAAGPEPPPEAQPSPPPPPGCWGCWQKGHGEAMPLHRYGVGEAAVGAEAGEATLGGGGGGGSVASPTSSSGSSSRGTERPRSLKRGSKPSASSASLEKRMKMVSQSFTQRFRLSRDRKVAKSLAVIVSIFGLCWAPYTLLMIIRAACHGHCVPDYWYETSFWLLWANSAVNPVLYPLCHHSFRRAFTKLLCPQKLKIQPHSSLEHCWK

[6] = target: Histamine H1 receptor (Homo sapiens) (UniProt P35367); test: Activity at human recombinant histamine H1 receptor expressed in Sf9 cells coexpressing RGS4 by steady-state GTPase activity assay relative to histamine; method in brief: as §1
Histamine H2 receptor [7] = target: T3, Histamine H2 receptor (Homo sapiens, UniProt P25021); test: Activity at human recombinant histamine H2 receptor-Gsalpha fusion protein expressed in Sf9 cells by steady-state GTPase activity assay relative to histamine; method in brief: as §1
T3 sequence (P25021 whole entry, the tested form may be a part): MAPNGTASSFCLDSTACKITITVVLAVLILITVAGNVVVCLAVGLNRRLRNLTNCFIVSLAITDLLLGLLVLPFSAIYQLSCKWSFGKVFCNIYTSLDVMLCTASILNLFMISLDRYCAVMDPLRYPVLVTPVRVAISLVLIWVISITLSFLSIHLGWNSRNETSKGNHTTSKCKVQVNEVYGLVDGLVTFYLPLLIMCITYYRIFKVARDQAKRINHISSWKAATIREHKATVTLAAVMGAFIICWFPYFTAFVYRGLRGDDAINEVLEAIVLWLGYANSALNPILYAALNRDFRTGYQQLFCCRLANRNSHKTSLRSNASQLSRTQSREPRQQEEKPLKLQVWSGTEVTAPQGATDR

Histamine H3 receptor [8] = target: T2, Histamine H3 receptor; test: Activity at human recombinant histamine H3 receptor expressed in Sf9 cells coexpressing Galphai, G-beta-1-gamma-2 and RGS4 by steady-state GTPase activity assay; method in brief: as §1
[9] = Terminal half life in nude mouse plasma; type: ADME, organism-based; conditions: read-out: beta t1/2
Histamine H2 receptor [10] = target: T3, Histamine H2 receptor; test: Activity at human recombinant histamine H2 receptor-Gsalpha fusion protein expressed in Sf9 cells by steady-state GTPase activity assay
Method in brief: (§2)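 Membranes from Sf9 insect cells expressing the receptor construct named in each line: hH1R with RGS4, hH2R-GsR or gpH2R-GsR fusion, hH3R with GRi, Gβ1γ2 and RGS4, or hH4R-RGS19 fusion with GRi2 and Gβ1γ2. Values are mean ± SEM.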

Histamine H2 receptor [11] = target: T1, Histamine H2 receptor; test: Activity at guinea pig recombinant histamine H2 receptor-Gsalpha fusion protein expressed in Sf9 cells by steady-state GTPase activity assay; method in brief: as §2
Histamine H4 receptor = Histamine H4 receptor (Homo sapiens, UniProt Q9H3N8); test: Activity at human recombinant histamine H4 receptor-RGS19 fusion protein expressed in Sf9 cells coexpressing Galphai2 and G-beta-1-gamma-2 by steady-state GTPase activity assay
[12] = target: Histamine H1 receptor (Cavia porcellus) (UniProt P31389); test: Antagonist activity at histamine H1 receptor in guinea pig ileum assessed as […]
Histamine H1 receptor (Cavia porcellus), sequence (P31389 whole entry): as the sequence (P31389 whole entry) above

T1 sequence (P47747 whole entry): as the sequence (P47747 whole entry, the tested form may be a part) above

EC50 (Histamine H2 receptor [1]) [nM] | Activity [2] [%] | Emax [2] [%] | Kb (Histamine H1 receptor) [nM] | Kb [3] [nM] | SMILES | further results
56.2 | 1780 | 94 | 1820 | 7100 | N=C(NCCCc1c[nH]cn1)NC(=O)CCCc1ccccc1 | –
– | 6350 | 99 | – | 3000 | CC(CC(=O)/N=C(\N)NCCCc1c[nH]cn1)c1ccccc1 (stereo unspecified) | Activity [4]: 10000%; Efficacy [4]: 1.03; Activity (Histamine H3 receptor [5]): 1024%; Efficacy (Histamine H3 receptor [5]): 0.24; Activity [6]: 1.3%; Efficacy [6]: 0.35; Activity (Histamine H2 receptor [7]): 1800%; Efficacy (Histamine H2 receptor [7]): 0.87
9.77 | – | – | – | – | NC(=NCCC(c1ccc(F)cc1)c1ccccn1)NCCCc1cnc[nH]1 (stereo unspecified) [ARPROMIDINE] | –
– | 2930 | 100 | – | 5200 | N=C(NCCCc1c[nH]cn1)NC(=O)CC(c1ccc(F)cc1)c1ccccn1 (stereo unspecified) | –
– | 3200 | 101 | – | 8500 | Cc1[nH]cnc1CSCC(=O)NC(=N)NCCCc1c[nH]cn1 | –
3630 | – | – | > 10000 | – | CC(C(=O)NC(N)=NCCCc1cnc[nH]1)c1ccccc1 (stereo unspecified) | –
15.8 | – | – | 1350 | – | CC(CC(=O)NC(N)=NCCCc1cnc[nH]1)c1ccccc1 (stereo unspecified) | EC50 (Histamine H3 receptor [8]): 2.45 nM; half-life [9]: 1.12 h; EC50 (Histamine H2 receptor [10]): 67 nM; EC50 (Histamine H2 receptor [11]): 12 nM; EC50 (Histamine H4 receptor): 15.3 nM
– | 10200 | 100 | – | – | N=C(NCCCc1c[nH]cn1)NCCC(c1ccc(F)cc1)c1ccccn1 (stereo unspecified) | –
– | 2630 | 99 | – | 2100 | CC(CC(=O)NC(=N)NCCCc1c[nH]cn1)c1cccs1 (stereo unspecified) | Activity [4]: 5710%; Efficacy [4]: 1.05; Activity (Histamine H3 receptor [5]): 1530%; Efficacy (Histamine H3 receptor [5]): 0.29; Activity [6]: 1.8%; Activity (Histamine H2 receptor [7]): 1160%; Efficacy (Histamine H2 receptor [7]): 0.97
53.7 | – | – | – | – | NC(=NCCCc1cnc[nH]1)NC(=O)CC(c1ccccc1)c1ccc(F)c(F)c1 (stereo unspecified) | –
20 | 5000 | 100 | 3390 | – | Cc1[nH]cnc1CSCCNC(=N)NCCCc1c[nH]cn1 [IMPROMIDINE] | –
– | 2590 | 91 | – | 11100 | CC(CC(=O)NC(=N)NCCCc1c[nH]cn1)c1nccs1 (stereo unspecified) | –
– | 320 | 60 | – | – | N=C(NCCCc1c[nH]cn1)NC(=O)CC(c1ccc(Cl)cc1)c1ccc(Cl)cc1 | –
– | 1030 | 100 | – | 6200 | N=C(NCCCc1c[nH]cn1)NC(=O)CC(c1ccc(F)c(F)c1)c1ncc[nH]1 (stereo unspecified) | –
67.6 | – | – | 2190 | – | CC(CC(=O)NC(N)=NCCCc1cnc[nH]1)C1CCCCC1 (stereo unspecified) | –
646 | 154 | 64 | 9770 | 8700 | N=C(NCCc1c[nH]cn1)NC(=O)CC(c1ccccc1)c1ccccc1 | pD'2 [12]: 4.55
– | 95 | 69 | – | 4000 | N=C(NCCCc1c[nH]cn1)NC(=O)C(c1ccccc1)c1ccccc1 | –
– | 1470 | 101 | – | 140 | CC(CC(=O)NC(=N)NCCCc1c[nH]cn1)C1CCCCC1 (stereo unspecified) | –
776 | – | – | – | – | NC(=NCCCc1cnc[nH]1)NC(=O)CC(c1ccc(Br)cc1)c1ccc(Br)cc1 | –
– | 1000 | 95 | – | 4300 | N=C(NCCCc1c[nH]cn1)NC(=O)CC1CCCCC1 | –
204 | 490 | 76 | – | 1400 | N=C(NCCCc1c[nH]cn1)NC(=O)CC(c1ccc(F)cc1)c1ccc(F)cc1 | pD'2 [12]: 5.95
468 | 211 | 86 | 562 | – | N=C(NCCCc1c[nH]cn1)NC(=O)CCCCc1ccccc1 | –
61.7 | – | – | 6170 | – | NC(=NCCCc1cnc[nH]1)NC(=O)CCC1CCCCC1 | –
– | 3530 | 85 | – | – | N=C(NCCCc1c[nH]cn1)NC(=O)CC(c1ccccc1)c1ccccc1 | Activity [4]: 19000%; Efficacy [4]: 0.93; Kb (Histamine H3 receptor [8]): 17.1 nM; Activity [6]: 6.4%; Efficacy [6]: 0.19; Activity (Histamine H2 receptor [7]): 1500%; Efficacy (Histamine H2 receptor [7]): 0.69; pD'2 [12]: 5.2
47.9 | – | – | 5130 | – | NC(=NCCCc1cnc[nH]1)NC(=O)C1CCCCC1 | –

SMILES | EC50 (Histamine H2 receptor [1]) [nM] | Activity [2] [%] | Emax [2] [%] | Kb (Histamine H1 receptor) [nM] | Kb [3] [nM] | further results
N=C(NCCCc1c[nH]cn1)NC(=O)Cc1ccccc1 | – | 546 | 97 | – | 2800 | –
N=C(NCCCc1c[nH]cn1)NC(=O)c1ccccc1 | 1170 | 86 | 89 | – | 15800 | pA2 (Histamine H1 receptor): > 5
